Measurements pooled from the literature.
Each line is one published result; the experiments were not run side by side.
Target: Carbonic anhydrase 2 (CA2, Homo sapiens, UniProt P00918)
Observed: enzyme activity
Action: inhibitor

SMILES | assay | Ki [nM]
OC1CCN(c2ccc(/C=N/NC(=S)NC3CCCCC3)cc2)CC1 |  | 482
NS(=O)(=O)c1nnc(NC(=O)C2CCC3(CCCCC3)CC2)s1 | stopped-flow | 32.6
OC1CCN(c2ccc(/C=N/NC(=S)NCCc3ccccc3)cc2)CC1 |  | 656
OCCOCCN1CCN(C(c2ccccc2)c2ccc(Cl)cc2)CC1 (centres unmarked) | absorbance | 11500
CC1(C(=O)Nc2nnc(S(N)(=O)=O)s2)CCC1 | stopped-flow | 29.6
OC(Cn1cncn1)(Cn1cncn1)c1ccc(F)cc1F | absorbance | 7910
CC1CCCC(C(=O)Nc2nnc(S(N)(=O)=O)s2)C1 (centres unmarked) | stopped-flow | 31.5
CN(C)CCC(c1ccccc1)c1ccccn1 (centres unmarked) | absorbance | 14000
N#CSCc1cc(=O)oc2cc(O)ccc12 | stopped-flow | > 100000
Cc1ccc(CNC(=S)N/N=C/c2ccc(N3CCC(O)CC3)cc2)cc1 |  | 778
CCOC(=O)N1CCC(=C2c3ccc(Cl)cc3CCc3cccnc32)CC1 | absorbance | 8270
N#CSCCCCOc1ccc2c(-c3ccccc3)cc(=O)oc2c1 | stopped-flow | > 100000
CC(C)[C@H](N)C(=O)OCCOCn1cnc2c(=O)[nH]c(N)nc21 | absorbance | 5740
Cc1cccc(C)c1NC(=S)N/N=C/c1ccc(N2CCC(O)CC2)cc1 |  | 436
Cc1ccccc1CC(=O)Nc1nnc(S(N)(=O)=O)s1 | stopped-flow | 25.7
OC1CCN(c2ccc(/C=N/NC(=S)NCc3ccc(Cl)cc3)cc2)CC1 |  | 378
NS(=O)(=O)c1nnc(NC(=O)C2CC23CCCOC3)s1 (centres unmarked) | stopped-flow | 50.8
Nc1ccc(S(=O)(=O)c2ccc(N)cc2)cc1 | absorbance | 9480
OC1CCN(c2ccc(/C=N/NC(=S)Nc3ccc(Br)cc3)cc2)CC1 |  | 334
NS(=O)(=O)c1cnc(NC(=O)CC2CCCCC2)s1 | stopped-flow | 54.3
